The subject of series [1] is RAW264.7. The series can be described thus: Cytotoxicity against mouse RAW264.7 cells assessed as cell viability at 20 uM after 48 hrs by MTT assay. Format: cell-based. The following applies: raw264.7, 48 h. In outline: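 RAW264.7 cells seeded at 5000/well in 1640 medium with 5% heat-inactivated serum and grown 24 h before treatment. Compounds (DMSO stock) tested at 20 µM final for 48 h. MTT (5 mg/ml in 0.9% NaCl) added for 3 h, formazan dissolved in DMSO, absorbance read at 570 nm.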
(In general: Formazan colour is commonly taken as a measure of viable cells.)

The test system of series [2] is RAW264.7. The series can be described thus: Antiinflammatory activity in mouse RAW264.7 cells assessed as inhibition of LPS-induced TNFalpha release at 10 uM incubated for 2 hrs prior to LPS challenge measured after 22 hrs by ELISA relative to LPS-treated control. Format: functional. In outline:
(§1)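 RAW 264.7 macrophages in DMEM with 10% heat-inactivated FBS, plated at 4.0×10⁵/plate overnight. Pretreated 2 h with compound at 10 µM (curcumin 10 µM as reference), then LPS 0.5 µg/ml for 22 h. Medium cytokine measured by mouse ELISA kit and normalized to cell-lysate total protein. Expressed as % of LPS control, mean ±SEM of 4 independent experiments.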
For orientation: ELISA stands for enzyme-linked immunosorbent assay.

In series [3] the test system is RAW264.7. The series can be described thus: Antiinflammatory activity in mouse RAW264.7 cells assessed as inhibition of LPS-induced IL6 release at 10 uM incubated for 2 hrs prior to LPS challenge measured after 22 hrs by ELISA relative to LPS-treated control. In kind it is functional. The following applies: for inhibition at 10 µM: Mus musculus, RAW264.7. The gist of the method: as §1

The test system of series [4] is Mus musculus. The series can be described thus: Antiinflammatory activity in LPS-treated C57BL/6 mouse assessed as survival rate at 15 mg/kg, ip administered 15 mins measured every 1 day for 7 days relative to LPS-treated control. Format: functional. The following applies: C57BL/6, ip, route intraperitoneal. The gist of the method:
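Male C57BL/6 mice (18-22 g, acclimatized ≥7 days) got LPS 20 mg/kg i.v. and drug 15 mg/kg i.p. either 15 min before or 15 min after. The drug was given at 2 mg/mL in macrogol 15 hydroxystearate (5-10% final), with or without MCT (0.5-2%), dissolved at 37 °C. Controls received vehicle. Survival was recorded daily for 7 days, with 12 mice per group.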

In series [5] the test system is Mus musculus. The series can be described thus: Antiinflammatory activity in C57BL/6 mouse assessed as decrease in LPS-induced septic death at 15 mg/kg, ip administered 15 mins prior to LPS challenge measured every 1 day for 7 days relative to LPS-treated control. Format: functional, organism-based. Also noted: dose 15 mg/kg. The gist of the method:
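Male C57BL/6 mice, 18-22 g ([…]), acclimatized at least 7 days. Drug at 2 mg/mL in macrogol 15 hydroxystearate (5-10%) with or without MCT (0.5-2%), dosed i.p. 15 min before LPS (20 mg/kg i.v.). Vehicle controls received 10% solubilizer with 2% MCT. Survival recorded daily for 7 days, n=12 per group.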

Series [6] relates to RAW264.7. The series can be described thus: Antiinflammatory activity in mouse RAW264.7 cells assessed as inhibition of LPS-induced IL6 release incubated for 2 hrs prior to LPS challenge measured after 22 hrs by ELISA. Format: functional, cell-based. In outline:
(§2)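 RAW 264.7 cells plated at 1.2×10⁶/plate overnight, pretreated 2 h at 0.3, 1.1, 3.3 and 10 µM, then stimulated with LPS 0.5 µg/ml for 22 h. Secreted cytokine quantified by ELISA and normalized to total cell protein, given as % of LPS control. IC50 derived from the concentration-response, 3-5 independent experiments.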

The test system of series [7] is RAW264.7. The series can be described thus: Antiinflammatory activity in mouse RAW264.7 cells assessed as inhibition of LPS-induced TNFalpha release incubated for 2 hrs prior to LPS challenge measured after 22 hrs by ELISA. Format: functional, cell-based. In outline:
as §2

Values joined by “and” are separate entries in the source; they are usually repeats but may differ in a detail not shown here. Identical values can stand only once. Active and inactive are the calls of the source. No cut-off for these calls is given here.

As usually defined, the inhibition is the relative decrease from the control value, in per cent. `O=c1/c(=C/c2cccs2)sc2nc3ccccc3n12`: in the series on RAW264.7 [1], the Activity entry was “Non-toxic”. In addition, the inhibition result in the series on RAW264.7 [2] and with RAW264.7 [3] was “Active” each time.

As to `CCOC(=O)C1=C(C)N=c2s/c(=C\c3ccc(C)cc3C)c(=O)n2C1c1ccccc1` (centres undefined), in the series on RAW264.7 [1], the Activity entry is “Non-toxic”. The inhibition result in the series on RAW264.7 [2] and with RAW264.7 [3] was “Active” each time.

With `CCOC(=O)C1=C(C)N=c2s/c(=C\c3ccc(C)s3)c(=O)n2C1c1ccccc1` (centres undefined), the Activity entry in the series with RAW264.7 [1] is recorded as “Non-toxic”. Moreover, the inhibition result in the series on RAW264.7 [2] was “Active”. Also, the inhibition at 10 µM in the series with RAW264.7 [3] was greater than 50%.

Consider `O=c1/c(=C/c2ccc(N3CCOCC3)cc2)sc2n1CCN=2`, for which the Activity result with RAW264.7 [1] is listed as “Non-toxic”. The inhibition entry in the series on RAW264.7 [2] is “Active”. Further, the inhibition at 10 µM in the series on RAW264.7 [3] is greater than 50%.

`O=c1/c(=C/c2cccc(Cl)c2Cl)sc2nc3ccccc3n12`: the Activity entry in the series on RAW264.7 [1] is recorded as “Non-toxic”. Further, the inhibition result with RAW264.7 [2] and with RAW264.7 [3] was “Active” in each case.

With `COc1cc(/C=c2\sc3nc4ccccc4n3c2=O)ccc1O`, the Activity result with RAW264.7 [1] is listed as “Non-toxic”. In addition, the inhibition entry in the series on RAW264.7 [2] and with RAW264.7 [3] was “Active” each time.

Take `CCOC(=O)C1=C(C)N=c2s/c(=C\c3cccc(OC)c3O)c(=O)n2C1c1ccccc1` (centres undefined): the Activity result with RAW264.7 [1] is recorded as “Non-toxic”. Besides, the inhibition entry in the series with RAW264.7 [2] and with RAW264.7 [3] was “Active” each time.

As for `O=c1/c(=C/c2ccccc2Cl)sc2nc3ccccc3n12`, in the series with RAW264.7 [1], the Activity result was “Non-toxic”. The inhibition result in the series on RAW264.7 [2] and in the series on RAW264.7 [3] was “Active” in each case.

Regarding `O=c1/c(=C/c2c[nH]c3ccccc23)sc2nc3ccccc3n12`, in the series on RAW264.7 [1], the Activity entry is on record as “Non-toxic”. In the series on RAW264.7 [2], the inhibition entry was “Active”. Besides, the inhibition at 10 µM in the series with RAW264.7 [3] is greater than 50%.

`O=c1/c(=C/c2ccccc2Br)sc2nc3ccccc3n12`: the Activity result in the series with RAW264.7 [1] is listed as “Non-toxic”. The inhibition entry with RAW264.7 [2] and with RAW264.7 [3] was “Active” each time.

With `O=c1/c(=C/c2ccccc2[N+](=O)[O-])sc2nc3ccccc3n12`, the Activity result in the series with RAW264.7 [1] is “Non-toxic”. The inhibition result in the series with RAW264.7 [2] and in the series with RAW264.7 [3] was “Active” each time.

Regarding `Cc1ccc(/C=c2\sc3nc4ccccc4n3c2=O)s1`, in the series on RAW264.7 [1], the Activity result was “Non-toxic”. The inhibition result in the series on RAW264.7 [2] and in the series on RAW264.7 [3] was “Active” in each case.

In the case of `O=c1/c(=C/c2ccccc2Br)sc2ncnn12`, the Activity entry in the series on RAW264.7 [1] is listed as “Non-toxic”. In addition, the inhibition at 10 µM with RAW264.7 [2] and in the series on RAW264.7 [3] was greater than 50% throughout.

Turning to `CCOc1ccc(Br)cc1/C=c1\sc2nc3ccccc3n2c1=O`, the Activity entry in the series with RAW264.7 [1] is on record as “Non-toxic”. Further, the inhibition entry in the series with RAW264.7 [2] and with RAW264.7 [3] was “Active” throughout.

As to `CCOC(=O)C1=C(C)N=c2s/c(=C\c3ccccc3F)c(=O)n2C1c1ccccc1` (centres undefined), the Activity entry with RAW264.7 [1] is recorded as “Non-toxic”. Also, the inhibition result in the series on RAW264.7 [2] and in the series with RAW264.7 [3] was “Active” throughout.

Usually IC50 stands for the midpoint of a concentration-inhibition curve. For the compound `CCOC(=O)C1=C(C)N=c2s/c(=C\c3ccc(N4CCOCC4)cc3)c(=O)n2C1c1ccccc1` (centres undefined), in the series with Mus musculus [4], the survival at 15 mg/kg was found to be 70%. In the series with Mus musculus [5], the result was inactive. The Activity entry in the series on RAW264.7 [1] is reported as “Non-toxic”. In addition, the half-inhibitory concentration (IC50) with RAW264.7 [6] was found to be 0.83 µM; in the series on RAW264.7 [7] it was 4.17 µM. In addition, the inhibition entry in the series with RAW264.7 [6] and with RAW264.7 [7] was “Dose-dependent effect” each time. In addition, the values for the inhibition at 10 µM in the series on RAW264.7 [2] and with RAW264.7 [3] were 62% and 92%, respectively.

Consider `CCOC(=O)C1=C(C)N=c2s/c(=C\c3cccn3C)c(=O)n2C1c1ccccc1` (centres undefined), for which, in the series on RAW264.7 [1], the Activity entry is “Non-toxic”. The results for the concentration for half-maximal inhibition (IC50) with RAW264.7 [6] and in the series with RAW264.7 [7] were 6.39 µM and greater than 10 µM, respectively. For the same compound, the inhibition at 10 µM in the series with RAW264.7 [2] stood at 60%. Also, the “inhibition (INH)” value in the series on RAW264.7 [3] is 50% and 87%.

As to `COc1ccc(/C=c2\sc3nc4ccccc4n3c2=O)cc1O`, the Activity result with RAW264.7 [1] is “Non-toxic”. Also, the inhibition entry in the series on RAW264.7 [2] and in the series with RAW264.7 [3] was “Active” each time.

With `Cc1ccc(/C=c2\sc3nc4ccccc4n3c2=O)c(C)c1`, the Activity result with RAW264.7 [1] is listed as “Non-toxic”. The inhibition entry with RAW264.7 [2] and in the series on RAW264.7 [3] was “Active” each time.

Consider `CCOC(=O)C1=C(C)N=c2s/c(=C\c3ccccc3Br)c(=O)n2C1c1ccccc1` (centres undefined), for which the Activity entry with RAW264.7 [1] is listed as “Non-toxic”. Also, the inhibition entry in the series on RAW264.7 [2] and with RAW264.7 [3] was “Active” throughout.

Turning to `O=c1/c(=C/c2c[nH]c3ccccc23)sc2ncnn12`, the Activity entry with RAW264.7 [1] is reported as “Non-toxic”. Moreover, the inhibition result with RAW264.7 [2] was “Active”. Besides, the inhibition at 10 µM with RAW264.7 [3] is greater than 50%.

On to `COc1cccc(/C=c2\sc3ncnn3c2=O)c1OC`, for which, in the series with RAW264.7 [1], the Activity entry is given as “Non-toxic”. The inhibition result in the series on RAW264.7 [2] and in the series on RAW264.7 [3] was “Active” in each case.

For `CCOC(=O)C1=C(C)N=c2s/c(=C\c3cccc4ccccc34)c(=O)n2C1c1ccccc1` (centres undefined), the Activity entry in the series with RAW264.7 [1] is on record as “Non-toxic”. Besides, the inhibition entry in the series with RAW264.7 [2] and in the series on RAW264.7 [3] was “Active” each time.

As to `Cn1cccc1/C=c1\sc2n(c1=O)CCN=2`, in the series on RAW264.7 [1], the Activity result is “Non-toxic”. The inhibition at 10 µM with RAW264.7 [2] and in the series with RAW264.7 [3] was greater than 50% throughout.

As for `O=c1/c(=C/c2ccc(N3CCOCC3)cc2)sc2nc3ccccc3n12`, the Activity entry in the series on RAW264.7 [1] is given as “Non-toxic”. The inhibition entry in the series with RAW264.7 [2] and with RAW264.7 [3] was “Active” each time.

With `O=c1/c(=C/c2ccc(N3CCOCC3)cc2)sc2ncnn12`, the Activity result with RAW264.7 [1] is “Non-toxic”. Further, the inhibition at 10 µM with RAW264.7 [2] and with RAW264.7 [3] was greater than 50% in each case.

As for `Cc1ccc(/C=c2\sc3n(c2=O)CCN=3)s1`, in the series with RAW264.7 [1], the Activity result is listed as “Non-toxic”. In the series with RAW264.7 [2], the inhibition at 10 µM was greater than 50%. In addition, in the series on RAW264.7 [3], the inhibition result is “Active”.

As for `O=c1/c(=C/c2ccccc2Cl)sc2n1CCN=2`, the Activity entry in the series with RAW264.7 [1] is given as “Non-toxic”. Besides, the inhibition result in the series on RAW264.7 [2] and with RAW264.7 [3] was “Active” each time.

As to `O=c1/c(=C/c2ccc3ccccc3c2)sc2nc3ccccc3n12`, the Activity entry in the series with RAW264.7 [1] is “Non-toxic”. The inhibition entry with RAW264.7 [2] and in the series with RAW264.7 [3] was “Active” throughout.

As to `COc1ccccc1/C=c1\sc2nc3ccccc3n2c1=O`, the Activity result in the series with RAW264.7 [1] is listed as “Non-toxic”. The inhibition result with RAW264.7 [2] and in the series on RAW264.7 [3] was “Active” each time.

As for `Cc1ccc(/C=c2\sc3ncnn3c2=O)s1`, the Activity entry with RAW264.7 [1] was “Non-toxic”. Further, the inhibition result in the series with RAW264.7 [2] and in the series with RAW264.7 [3] was “Active” throughout.

In the case of `O=c1/c(=C/c2ccccc2F)sc2nc3ccccc3n12`, the Activity result in the series with RAW264.7 [1] is recorded as “Non-toxic”. Further, the inhibition result in the series with RAW264.7 [2] and in the series on RAW264.7 [3] was “Active” in each case.

The values above are taken from ChEMBL document CHEMBL2390882, “Synthesis and biological evaluation of novel thiazolidinone derivatives as potential anti-inflammatory agents” (Eur J Med Chem, 2013).
